In series [1] the target is GABA-A receptor; alpha-2/beta-3/gamma-2 (Homo sapiens) (UniProt P18507+P28472+P47869). Nature of the series: In vitro percent efficacy against human gamma-aminobutyric-acid A receptor alpha-2-beta-3-gamma-2 expressed in L(tk-) cells. The format is cell-based. The method in brief: (§1)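 Whole-cell patch clamp on mouse fibroblast L(tk-) cells stably expressing human αxβ3γ2 receptors. Efficacy is the maximum % modulation of current evoked by a submaximal (EC20) GABA concentration. Mean ± SEM from at least five individually fitted concentration–response curves per subtype.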

Series [2] has as its target T1, GABA-A receptor; alpha-2/beta-3/gamma-2 (Homo sapiens, UniProt P18507+P28472+P47869).
T1 sequence (P18507 whole entry): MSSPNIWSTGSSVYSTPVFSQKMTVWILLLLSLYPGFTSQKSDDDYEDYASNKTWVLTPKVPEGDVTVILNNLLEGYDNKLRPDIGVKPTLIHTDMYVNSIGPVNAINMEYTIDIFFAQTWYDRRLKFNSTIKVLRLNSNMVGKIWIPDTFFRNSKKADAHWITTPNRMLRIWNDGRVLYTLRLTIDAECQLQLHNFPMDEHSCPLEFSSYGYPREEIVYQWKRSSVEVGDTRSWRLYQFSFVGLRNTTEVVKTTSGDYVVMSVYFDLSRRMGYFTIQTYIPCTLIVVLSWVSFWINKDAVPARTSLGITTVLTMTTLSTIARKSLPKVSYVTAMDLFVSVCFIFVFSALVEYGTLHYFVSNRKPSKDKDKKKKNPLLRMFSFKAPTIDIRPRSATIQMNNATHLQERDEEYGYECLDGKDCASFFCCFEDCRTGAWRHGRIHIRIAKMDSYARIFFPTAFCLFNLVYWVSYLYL
T1 sequence (P28472 whole entry): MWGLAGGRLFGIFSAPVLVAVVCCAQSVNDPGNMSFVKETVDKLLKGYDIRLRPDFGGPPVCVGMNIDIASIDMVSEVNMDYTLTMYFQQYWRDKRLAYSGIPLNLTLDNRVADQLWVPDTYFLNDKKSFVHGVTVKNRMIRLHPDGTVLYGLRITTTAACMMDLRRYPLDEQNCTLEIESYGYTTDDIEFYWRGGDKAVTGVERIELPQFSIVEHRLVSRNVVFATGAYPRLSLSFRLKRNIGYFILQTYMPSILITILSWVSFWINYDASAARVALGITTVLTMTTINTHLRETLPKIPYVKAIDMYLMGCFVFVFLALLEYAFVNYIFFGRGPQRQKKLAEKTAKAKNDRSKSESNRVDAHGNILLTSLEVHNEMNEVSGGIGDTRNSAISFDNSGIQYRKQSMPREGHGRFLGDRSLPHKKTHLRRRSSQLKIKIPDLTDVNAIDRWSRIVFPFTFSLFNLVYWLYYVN
T1 sequence (P47869 whole entry): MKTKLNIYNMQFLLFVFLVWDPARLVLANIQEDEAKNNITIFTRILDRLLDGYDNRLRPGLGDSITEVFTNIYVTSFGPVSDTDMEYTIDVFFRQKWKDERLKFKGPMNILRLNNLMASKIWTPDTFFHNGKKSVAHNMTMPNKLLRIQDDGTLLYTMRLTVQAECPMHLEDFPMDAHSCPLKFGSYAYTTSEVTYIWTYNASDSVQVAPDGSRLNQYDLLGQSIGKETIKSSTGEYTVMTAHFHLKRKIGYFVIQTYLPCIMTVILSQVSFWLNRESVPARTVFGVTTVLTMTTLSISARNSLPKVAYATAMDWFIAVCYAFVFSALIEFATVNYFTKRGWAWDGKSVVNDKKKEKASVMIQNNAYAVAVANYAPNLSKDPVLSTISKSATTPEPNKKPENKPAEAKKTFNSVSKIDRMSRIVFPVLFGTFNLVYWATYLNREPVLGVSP
The series is described as follows: Displacement of [3H]-Ro- 15-1788 from human gamma-aminobutyric-acid GABA-A receptor alpha-2-beta-3-gamma-2 expressed in L(tk-) cells. Type of series: cell-based.

Series [3] addresses GABA-A receptor; alpha-1/beta-3/gamma-2 (Homo sapiens) (UniProt P14867+P18507+P28472). Nature of the series: In vitro percent efficacy against human gamma-aminobutyric-acid A receptor alpha-1-beta-3-gamma-2 expressed in L(tk-) cells. Type of series: cell-based. In outline:
as §1

A short description of series [4]: Oral bioavailability in dog. The conditions noted are these: in vivo. Type of series: ADME, organism-based, Canis lupus familiaris.
The target in series [5] is GABA-A receptor; alpha-3/beta-3/gamma-2 (Homo sapiens) (UniProt P18507+P28472+P34903). The series is described as follows: In vitro percent efficacy against human gamma-aminobutyric-acid A receptor alpha-3-beta-3-gamma-2 expressed in L(tk-) cells. Type of series: cell-based. The method in brief: as §1
The target in series [6] is T2, GABA-A receptor; alpha-5/beta-3/gamma-2 (Homo sapiens, UniProt P18507+P28472+P31644).
T2 sequence (P18507 whole entry): T1 sequence (P18507 whole entry)
T2 sequence (P28472 whole entry): T1 sequence (P28472 whole entry)
T2 sequence (P31644 whole entry): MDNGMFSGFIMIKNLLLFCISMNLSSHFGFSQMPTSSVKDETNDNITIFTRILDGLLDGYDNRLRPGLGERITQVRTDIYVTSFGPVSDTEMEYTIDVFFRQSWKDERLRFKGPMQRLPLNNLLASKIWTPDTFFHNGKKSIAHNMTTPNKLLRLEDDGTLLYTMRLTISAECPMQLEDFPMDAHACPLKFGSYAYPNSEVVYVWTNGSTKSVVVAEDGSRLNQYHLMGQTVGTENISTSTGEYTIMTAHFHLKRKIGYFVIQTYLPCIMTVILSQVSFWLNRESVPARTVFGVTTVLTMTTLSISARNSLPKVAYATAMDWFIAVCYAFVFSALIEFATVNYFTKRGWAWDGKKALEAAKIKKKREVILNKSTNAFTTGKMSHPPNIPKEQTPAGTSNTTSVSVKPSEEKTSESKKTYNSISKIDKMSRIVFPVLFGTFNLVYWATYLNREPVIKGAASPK
Nature of the series: Displacement of [3H]-Ro- 15-1788 from human gamma-aminobutyric-acid GABA-A receptor alpha-5-beta-3-gamma-2 expressed in L(tk-) cells. Type of series: cell-based. On the technique in general: In a radioligand displacement assay an active substance lowers the binding of a labelled ligand.

In series [7] the target is GABA A receptor alpha-4/beta-3/gamma-2 (Homo sapiens, UniProt P18507+P28472+P48169). The series is described as follows: Binding affinity towards gamma-aminobutyric-acid GABA-A receptor alpha-4-beta-3-gamma-2. Type of series: protein-complex assay.
Series [8] addresses T3, GABA-A receptor; alpha-3/beta-3/gamma-2 (Homo sapiens, UniProt P18507+P28472+P34903).
T3 sequence (P18507 whole entry): T1 sequence (P18507 whole entry)
T3 sequence (P28472 whole entry): T1 sequence (P28472 whole entry)
T3 sequence (P34903 whole entry): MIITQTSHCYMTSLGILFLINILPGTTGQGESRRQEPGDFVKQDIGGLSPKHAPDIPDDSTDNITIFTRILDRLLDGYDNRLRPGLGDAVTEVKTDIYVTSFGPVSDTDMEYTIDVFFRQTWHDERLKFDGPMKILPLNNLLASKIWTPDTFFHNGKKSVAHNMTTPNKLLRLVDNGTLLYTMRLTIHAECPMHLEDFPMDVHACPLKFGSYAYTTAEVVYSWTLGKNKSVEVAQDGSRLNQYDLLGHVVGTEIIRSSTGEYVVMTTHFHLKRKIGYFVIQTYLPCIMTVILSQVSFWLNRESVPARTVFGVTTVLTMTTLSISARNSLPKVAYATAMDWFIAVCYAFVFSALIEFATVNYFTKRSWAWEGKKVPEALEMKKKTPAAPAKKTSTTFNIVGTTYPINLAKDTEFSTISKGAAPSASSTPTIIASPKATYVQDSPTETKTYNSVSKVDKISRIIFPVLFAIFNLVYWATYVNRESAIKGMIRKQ
Nature of the series: Displacement of [3H]-Ro- 15-1788 from human gamma-aminobutyric-acid GABA-A receptor alpha-3-beta-3-gamma-2 expressed in L(tk-) cells. The format is cell-based.

Series [9] in a line: Oral bioavailability in rat. The conditions noted are these: in vivo. The format is ADME, organism-based.
In series [10] the target is T4, GABA-A receptor; alpha-1/beta-3/gamma-2 (Homo sapiens, UniProt P14867+P18507+P28472).
T4 sequence (P14867 whole entry): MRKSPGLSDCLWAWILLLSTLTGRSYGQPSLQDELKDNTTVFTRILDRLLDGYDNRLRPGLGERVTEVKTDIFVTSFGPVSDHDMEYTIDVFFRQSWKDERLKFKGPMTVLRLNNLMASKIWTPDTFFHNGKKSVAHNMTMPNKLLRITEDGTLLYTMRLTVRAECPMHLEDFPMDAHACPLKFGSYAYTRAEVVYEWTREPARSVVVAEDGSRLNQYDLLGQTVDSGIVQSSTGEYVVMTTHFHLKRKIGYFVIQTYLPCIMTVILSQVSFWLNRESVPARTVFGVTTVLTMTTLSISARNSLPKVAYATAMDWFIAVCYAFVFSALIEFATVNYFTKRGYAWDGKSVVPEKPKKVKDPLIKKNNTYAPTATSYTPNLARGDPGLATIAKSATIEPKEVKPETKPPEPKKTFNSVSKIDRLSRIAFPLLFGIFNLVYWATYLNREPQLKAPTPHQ
T4 sequence (P18507 whole entry): T1 sequence (P18507 whole entry)
T4 sequence (P28472 whole entry): T1 sequence (P28472 whole entry)
The series is described as follows: Displacement of [3H]-Ro- 15-1788 from human gamma-aminobutyric-acid GABA-A receptor alpha-1-beta-3-gamma-2 expressed in L(tk-) cells. The format is cell-based.

The target in series [11] is GABA-A receptor; alpha-5/beta-3/gamma-2 (Homo sapiens) (UniProt P18507+P28472+P31644). The series is described as follows: In vitro percent efficacy against human gamma-aminobutyric-acid A receptor alpha-5-beta-3-gamma-2 expressed in L(tk-) cells. The format is cell-based. In outline: as §1
In series [12] the target is GABA-A receptor; anion channel (Rattus norvegicus) (UniProt O09028+P15431+P18506+P18508+P19969+P20236+P23574+P23576+P28471+P28473+P30191+P62813+P63079+P63138+Q91ZM7+Q9ES14). Nature of the series: Concentration required to occupy 50% of gamma-aminobutyric-acid GABA-A receptor alpha subtype at 0.75 hr after dose. Type of series: protein-complex assay. In outline: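 Rats dosed orally in 0.5% Methocel vehicle; occupancy of the benzodiazepine binding site measured 0.75 h postdose by in vivo [3H]Ro 15-1788 binding. Dose giving 50% occupancy read from the dose–occupancy relationship.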

Series [13] has as its target GABA-A receptor; alpha-6/beta-3/gamma-2 (Homo sapiens, UniProt P18507+P28472+Q16445). The series is described as follows: Binding affinity towards gamma-aminobutyric-acid GABA-A receptor alpha-6-beta-3-gamma-2. The format is protein-complex assay.

The text below walks through data of ChEMBL document CHEMBL1138841, “An orally bioavailable, functionally selective inverse agonist at the benzodiazepine site of GABAA alpha5 receptors with cognition enhancing properties” (J Med Chem, 2004).

GABA A receptor alpha-4/beta-3/gamma-2, sequence (P48169 whole entry, one chain of several): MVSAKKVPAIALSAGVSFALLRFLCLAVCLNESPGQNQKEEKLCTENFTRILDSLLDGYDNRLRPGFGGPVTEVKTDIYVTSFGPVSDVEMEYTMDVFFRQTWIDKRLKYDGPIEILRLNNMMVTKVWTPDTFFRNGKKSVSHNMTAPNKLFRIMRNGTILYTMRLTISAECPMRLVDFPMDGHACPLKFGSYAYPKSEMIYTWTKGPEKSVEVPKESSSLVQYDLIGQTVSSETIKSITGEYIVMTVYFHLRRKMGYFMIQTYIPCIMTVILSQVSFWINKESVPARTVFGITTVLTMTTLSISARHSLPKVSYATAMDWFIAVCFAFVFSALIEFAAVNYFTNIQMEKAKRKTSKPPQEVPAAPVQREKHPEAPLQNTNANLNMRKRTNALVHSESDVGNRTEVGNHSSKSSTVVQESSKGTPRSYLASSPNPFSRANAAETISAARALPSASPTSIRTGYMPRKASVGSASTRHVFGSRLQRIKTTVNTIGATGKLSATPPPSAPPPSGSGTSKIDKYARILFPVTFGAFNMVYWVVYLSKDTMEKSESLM
GABA-A receptor; alpha-6/beta-3/gamma-2, sequence (Q16445 whole entry, one chain of several): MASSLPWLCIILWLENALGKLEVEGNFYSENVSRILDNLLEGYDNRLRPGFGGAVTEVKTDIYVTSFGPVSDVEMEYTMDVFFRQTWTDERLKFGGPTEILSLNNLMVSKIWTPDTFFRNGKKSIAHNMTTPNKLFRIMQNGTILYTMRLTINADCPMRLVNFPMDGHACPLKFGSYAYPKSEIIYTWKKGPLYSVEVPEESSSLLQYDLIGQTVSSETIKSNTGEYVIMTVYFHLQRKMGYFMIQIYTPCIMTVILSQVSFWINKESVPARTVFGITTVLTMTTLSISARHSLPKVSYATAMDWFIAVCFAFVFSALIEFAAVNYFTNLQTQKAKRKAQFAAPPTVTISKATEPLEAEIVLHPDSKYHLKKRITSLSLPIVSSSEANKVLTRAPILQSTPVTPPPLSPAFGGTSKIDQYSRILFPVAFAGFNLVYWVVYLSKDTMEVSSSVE

As for `Cc1cc(-c2nncc3c(C(C)(C)C)c(OCc4ncnn4C)nn23)no1`, the Efficacy in [1] was 6%; in series [3], -16%; in series [5], -9%; in series [11], -55%. In addition, the Ki (usually the dissociation constant of the complex between target and ligand, obtained from inhibition or displacement) in series [2] is 0.85 nM; in [6], 1.4 nM; in series [7], 395 nM; in series [8], 0.77 nM; in series [10], 0.83 nM; in series [13] it was greater than 4 µM. Also, the bioavailability (as a rule, the share of a dose that reaches the circulation, judged against a reference dose that is usually intravenous) was determined as 8% in series [4] and 52% in series [9]. This compound also had an Occupancy in series [12] of 0.35 mg/kg.
`CCc1c(C(=O)OC)ncc2[nH]c3cc(OC)c(OC)cc3c12`: the Efficacy in [1] is -53%; in [3], -71%; in series [5] it was -62%; in [11], -57%.
In the case of `Cc1cc(-c2nnc3c4ccccc4c(OCc4cn(C)nn4)nn23)no1`, the Efficacy in series [1] is 16%; in [3], -15%; in series [5], -7%; in series [11] it was -40%.
For the compound `CNC1=Nc2ccc(Cl)cc2C(c2ccccc2)=[N+]([O-])C1`, the Efficacy in series [1] was found to be 111%; in series [3] it was 100%; in series [5], 113%.
